# Measured values from ChEMBL document CHEMBL1944559, “Phosphodiesterase inhibitors. Part 3: Design, synthesis and structure-activity relationships of dual PDE3/4-inhibitory fused bicyclic heteroaromatic-dihydropyridazinones with anti-inflammatory and bronchodilatory activity” (Bioorg Med Chem, 2012).
# What was measured:
# [1] = target: T1, cGMP-inhibited 3',5'-cyclic phosphodiesterase 3A (Homo sapiens, UniProt Q14432); experiment: Inhibition of human PDE3A catalytic domain
# How it was run: (§1)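 IC50 determined in enzyme inhibition assays on the core catalytic domains of PDE3A and PDE4B, following previously reported protocols, from at least three experiments; roflumilast run as positive control.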
# [2] = target: T2, 3',5'-cyclic-AMP phosphodiesterase 4B (Homo sapiens, UniProt Q07343); experiment: Inhibition of human PDE4B catalytic domain; how it was run: as §1
# [3] = test system: Rattus norvegicus; experiment: Antiinflammatory activity in Wistar rat assessed as inhibition of LPS-induced TNFalpha release at 1 mg/kg, po; assay type: functional
# [4] = target: T1, cGMP-inhibited 3',5'-cyclic phosphodiesterase 3A; experiment: Ratio of KCA-1450 IC50 to compound IC50 for human PDE3A catalytic domain
# [5] = test system: Cavia porcellus; experiment: Inhibition of histamine-induced bronchoconstriction in Hartley guinea pig at 1 mg/kg, po administered 30 mins prior histamine challenge; assay type: functional
# How it was run: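 Oral dosing at 1 mg/kg in guinea pigs before histamine challenge, by an established procedure; scored against control as ++ (≥70% inhibition of bronchoconstriction) or + (30–69%).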
# [6] = target: T2, 3',5'-cyclic-AMP phosphodiesterase 4B; experiment: Ratio of KCA-1450 IC50 to compound IC50 for human PDE4B catalytic domain
# [7] = test system: Cavia porcellus; experiment: Inhibition of histamine-induced bronchoconstriction in Hartley guinea pig at 0.1 mg/kg, iv administered 30 mins prior histamine challenge; assay type: functional
# How it was run: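 Guinea pigs given compound iv at 0.1 mg/kg before histamine challenge; bronchoconstriction measured by an established procedure; result expressed as % inhibition of constriction relative to control.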
# T2 sequence (Q07343 whole entry, the tested form may be a part): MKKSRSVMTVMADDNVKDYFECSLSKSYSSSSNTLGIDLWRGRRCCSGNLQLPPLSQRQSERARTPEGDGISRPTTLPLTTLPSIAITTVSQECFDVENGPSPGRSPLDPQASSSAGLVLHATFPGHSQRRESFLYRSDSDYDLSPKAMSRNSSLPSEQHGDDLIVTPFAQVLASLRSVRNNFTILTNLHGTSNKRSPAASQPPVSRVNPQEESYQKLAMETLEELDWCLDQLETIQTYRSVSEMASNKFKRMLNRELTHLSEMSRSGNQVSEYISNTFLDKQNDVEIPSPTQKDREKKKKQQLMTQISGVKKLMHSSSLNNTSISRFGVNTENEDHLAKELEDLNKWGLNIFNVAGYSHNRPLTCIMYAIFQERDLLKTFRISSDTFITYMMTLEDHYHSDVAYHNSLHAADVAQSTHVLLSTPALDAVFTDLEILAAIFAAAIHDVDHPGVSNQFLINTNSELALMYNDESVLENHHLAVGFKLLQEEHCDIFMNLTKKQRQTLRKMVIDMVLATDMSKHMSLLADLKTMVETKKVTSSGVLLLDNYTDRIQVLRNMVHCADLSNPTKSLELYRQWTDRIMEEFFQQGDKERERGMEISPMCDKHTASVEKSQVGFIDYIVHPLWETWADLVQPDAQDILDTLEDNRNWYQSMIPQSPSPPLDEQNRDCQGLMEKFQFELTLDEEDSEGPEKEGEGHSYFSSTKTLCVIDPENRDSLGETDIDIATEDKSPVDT
# T1 sequence (Q14432 whole entry, the tested form may be a part): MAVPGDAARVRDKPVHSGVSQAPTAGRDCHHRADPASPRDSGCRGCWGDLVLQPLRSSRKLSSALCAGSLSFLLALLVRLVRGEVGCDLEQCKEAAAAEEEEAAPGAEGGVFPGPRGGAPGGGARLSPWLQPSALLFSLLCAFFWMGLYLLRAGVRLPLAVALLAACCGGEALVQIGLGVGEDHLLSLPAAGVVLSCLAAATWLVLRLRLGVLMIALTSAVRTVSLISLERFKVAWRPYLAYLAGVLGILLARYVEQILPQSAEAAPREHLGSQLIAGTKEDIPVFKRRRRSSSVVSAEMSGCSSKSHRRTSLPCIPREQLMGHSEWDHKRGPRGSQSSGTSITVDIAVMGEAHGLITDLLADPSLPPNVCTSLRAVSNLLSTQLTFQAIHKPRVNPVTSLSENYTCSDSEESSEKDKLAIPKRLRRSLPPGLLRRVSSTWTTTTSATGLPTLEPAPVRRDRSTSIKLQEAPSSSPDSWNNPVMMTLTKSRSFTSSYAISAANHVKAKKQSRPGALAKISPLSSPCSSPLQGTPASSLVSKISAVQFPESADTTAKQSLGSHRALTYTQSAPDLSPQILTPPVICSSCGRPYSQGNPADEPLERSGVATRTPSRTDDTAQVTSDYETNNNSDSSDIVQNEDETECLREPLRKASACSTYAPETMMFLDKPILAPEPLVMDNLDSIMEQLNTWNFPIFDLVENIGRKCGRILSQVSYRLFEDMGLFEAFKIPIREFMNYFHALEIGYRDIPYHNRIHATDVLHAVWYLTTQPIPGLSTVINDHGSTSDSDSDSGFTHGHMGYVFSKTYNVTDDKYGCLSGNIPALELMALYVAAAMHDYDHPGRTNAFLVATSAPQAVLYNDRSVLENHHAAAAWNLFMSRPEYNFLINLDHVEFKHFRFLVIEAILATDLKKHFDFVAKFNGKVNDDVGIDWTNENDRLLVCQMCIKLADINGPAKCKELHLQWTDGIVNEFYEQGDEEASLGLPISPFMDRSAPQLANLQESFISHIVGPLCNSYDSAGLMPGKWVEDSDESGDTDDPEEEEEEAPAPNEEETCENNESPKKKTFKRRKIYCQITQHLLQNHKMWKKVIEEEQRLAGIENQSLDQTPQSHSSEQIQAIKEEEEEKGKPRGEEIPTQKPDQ
IC50 [1] [nM],IC50 [2] [nM],Ratio IC50 [4],Ratio IC50 [6],SMILES,inhibition in vivo at 1 mg/kg [3] [%],inhibition in vivo at 1 mg/kg [5] [%],inhibition in vivo at 0.1 mg/kg [7] [%]
150,21,16,3,COc1ccc(C2=NNC(=O)CC2C)c2sc(C(F)(F)F)nc12 (racemic),80,≥ 70,97
10200,430,,,COc1ccc(C2=NNC(=O)CC2C)c2nc(C(F)(F)F)nn12 (racemic),,,
5740,1010,,,COc1ccc(C2=NNC(=O)CC2C)c2oc(C(F)(F)F)nc12 (racemic),,,
22200,300,,,COc1ccc(C2=NNC(=O)CC2C)c2[nH]c(C(F)(F)F)nc12 (racemic),,,
2850,280,,,COc1ccc(C2=NNC(=O)CC2C)c2cc(C(F)(F)F)sc12 (racemic),,,17
6430,1520,,,COc1ccc(C2=NNC(=O)CC2C)c2nc(C(F)(F)F)oc12 (racemic),,,
970,350,2.5,,COc1ccc(C2=NNC(=O)CC2C)c2ccc(C(F)(F)F)nc12 (racemic),68,≥ 70,99
19800,380,,,COc1ccc(C2=NNC(=O)CC2C)c2cc(C(F)(F)F)oc12 (racemic),,,
1450,260,,,COc1ccc(C2=NNC(=O)CC2C)n2cc(C(F)(F)F)nc12 (racemic),62,> 30,99

SMILES,IC50 [1] [nM],IC50 [2] [nM],Ratio IC50 [4],Ratio IC50 [6],inhibition in vivo at 1 mg/kg [3] [%],inhibition in vivo at 1 mg/kg [5] [%],inhibition in vivo at 0.1 mg/kg [7] [%]
CCc1cc2c(C3=NNC(=O)CC3C)ccc(OC)n2c1 (racemic),20700,3490,,,,,
